Screening data deposited in PubChem by several laboratories.
Compounds with a hit are over-represented: about 1.9% of the library has one in this group of screens.
b-catenin transl: modulators of beta-catenin nuclear translocation, primary screen, imaging, HeLa cells, immunofluorescence, high-content | nuclear translocation activity, % at 5 µM | 190,000 compounds, 0.3% hits | AID 1665, 2009;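 active means nuclear translocation activity above 50% at 5 µM, with a well cell count of 50 or more; inconclusive means wells under 50 cells across six images, flagged as toxic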;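 further: per-cell ratio of nuclear to cytoplasmic median beta-catenin stain intensity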
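Signal – beta-catenin immunofluorescence imaging with DAPI · Test system – human HeLa cell line · Dosing – 5 µM primary single dose, 0.1% DMSO, 0.02–20 µM confirmation series · Measure – % activation, nuclear-to-cytoplasmic median beta-catenin signal ratio per cell · Incubation – 24 h compound exposure at 37°C, 5% CO2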
ROMK mod: ROMK potassium channel modulators, primary screen, cell-based, thallium flux, MLSMR library; ATP-sensitive inward rectifier potassium channel 1 (Homo sapiens), P48048; 130,000 compounds, 2% hits; AID 1918, 2009; Tet-inducible ROMK, thallium flux fluorescence; actives lie on both sides; B-score at 10 µM;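 active means signal ratio slope over the read window, or its plate-corrected B-score, at least 3 SD from the plate mean, either direction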;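 further: B-score of the F/F0 ratio slope over 7 to 12 s after thallium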
Target sequence (P48048 whole entry, looked up): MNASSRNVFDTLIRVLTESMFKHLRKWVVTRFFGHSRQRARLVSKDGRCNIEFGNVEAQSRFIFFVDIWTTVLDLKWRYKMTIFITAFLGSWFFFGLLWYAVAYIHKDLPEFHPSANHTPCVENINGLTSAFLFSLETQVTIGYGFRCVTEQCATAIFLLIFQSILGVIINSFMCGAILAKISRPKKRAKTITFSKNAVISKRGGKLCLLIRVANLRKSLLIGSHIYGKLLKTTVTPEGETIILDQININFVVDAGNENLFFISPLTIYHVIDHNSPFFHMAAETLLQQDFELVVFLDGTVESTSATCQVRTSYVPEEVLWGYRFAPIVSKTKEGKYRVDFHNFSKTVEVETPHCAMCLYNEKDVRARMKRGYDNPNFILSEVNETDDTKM
MT stabilize HCS: microtubule stabilizers in HeLa cells, primary screen, imaging, high-content imaging; HeLa tubulin immunostaining HCS, 24 h; share of cells brighter than vehicle mean+2SD; % tubulin-high responders, % at 10 µM; 200,000 compounds, 0.83% hits; AID 2205, 2009;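 active means plate Z-score above 3 for both tubulin-high and condensed-nucleus cell shares, with cell loss under 80%, at 10 µM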;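 further: anti alpha tubulin signal scored within the nucleus-defined area of each cell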
ROMK hit retest: ROMK channel modulator hit retest, confirmation, cell-based, thallium flux, duplicate, resupplied hits | normalized thallium flux (F/F0 slope) at 10 µM | 3,000 compounds, 54% hits | fluorescence ratio; active compounds read low | shares compounds with ROMK mod;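 active means Flux at 10 µM at least 3 SD below or above vehicle control mean in one or both replicates; inconclusive means no clear call, values can overlap the other calls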
Large screens that a line does not name were inactive (follow-up assays come after a bar, where shown).

CCCn1nc([N+](=O)[O-])c(C(C#N)c2nc3ccccc3o2)c(Cl)c1=O (configuration not stated)	none (no result: ROMK mod)
CCOc1ccc2noc3c2c1C(=O)c1ccccc1-3	none (no result: ROMK mod)
Cc1csc(C(C)N(C)C(=O)CCc2nnc(CCc3ccccc3)o2)n1 (configuration not stated)	none (no result: ROMK mod)
Cc1ccc(NC(=S)NNC(=O)c2ccccc2O)c(C)c1	ROMK mod 2.88 | ROMK hit retest 0.0635
O=[N+]([O-])c1ccc(N2CCN(C(=S)c3cccc([N+](=O)[O-])c3)CC2)cc1	ROMK mod -3.1 (no result: MT stabilize HCS) | ROMK hit retest 0.065
Cc1ccc(-c2nnn(CC(=O)N3CCCCC3)n2)o1	none
COc1ccc(NC(=O)Cc2c(Sc3ccccc3)c3ccccc3n2C)cc1	none (no result: ROMK mod)
O=C(C[n+]1cc(-c2ccccc2)n2c1CCCCC2)c1ccc(Cl)cc1	none (no result: ROMK mod)
CCN(CC)c1ccc(/C=N/NC(=O)c2ccc3nc[nH]c3c2)cc1	none (no result: ROMK mod, MT stabilize HCS) | ROMK hit retest inactive
CCOc1ccccc1NC(=O)CCCN1C(=S)NC(C)(C)CC1C (configuration not stated)	none
CCOc1ccc(N/C(N)=N/c2nc(CSc3nnnn3-c3ccccc3)cc(=O)[nH]2)cc1	none (no result: ROMK mod, MT stabilize HCS)
O=C(N/N=C/c1ccc(-c2ccc(Br)cc2)o1)c1ccc2c(c1)OCO2	ROMK mod 1.98 | ROMK hit retest inactive
NNC(=O)COc1ccc(C(F)(F)F)cc1	none
CCCc1cc(=O)oc2cc(C)cc(O)c12	none
COC(Cn1c2c(c3cc(C)ccc31)CCCC2NCc1ccccc1)OC (configuration not stated)	ROMK mod -3.9 (no result: MT stabilize HCS) | ROMK hit retest 0.066
CCOC(=O)CN1C=C(c2ccc3ccccc3n2)C(C[N+](=O)[O-])c2ccccc21 (configuration not stated)	ROMK mod -3.78 (no result: b-catenin transl) | ROMK hit retest 0.0491
N=C(N)N=Nc1c(O)[nH]c2ccc(Br)cc12	none
COc1ccc(Nc2nc(C(F)(F)F)nc(C)c2C#N)cc1	none
COC(=O)c1cnn(-c2ccccc2)c1C(OC)OC	none (no result: ROMK mod, MT stabilize HCS) | ROMK hit retest inactive
CCCCCCNC(=O)N[C@H](C(=O)NCCC[C@H]1CN2C(=NC[C@H]2C)N1CCC(c1ccccc1)c1ccccc1)C(C)O (some centres not stated)	none (no result: ROMK mod, MT stabilize HCS) | ROMK hit retest 0.0611
O=C(O)c1ccc(Nc2nc(-c3cccnc3)nc3ccccc23)cc1	none (no result: ROMK mod)
COc1ccc(NC(=O)CSc2nc(C)c3c(c2C#N)CCCC3)cc1	none (no result: ROMK mod)
CCOC(=O)c1cc(-c2ccccc2)n(CC(=O)Nc2ccc(OC)c(OC)c2)c1C	none
CCCNC(=O)[C@H](C)NC(=O)c1ccc(Br)cc1	none
COc1ccc(CNC(=O)C2CC(c3cccc(OC)c3)=NO2)cc1 (configuration not stated)	none (no result: ROMK mod)
O=C(N/N=C/c1ccco1)c1cc(-c2ccc3ccccc3c2)n[nH]1	none
COCCN(CCOC)C(=S)Nc1cc(S(=O)(=O)N(C)C)ccc1C	ROMK mod 4.3 | ROMK hit retest inactive
CCC12CSc3nc(Cl)ccc3N1C(=O)C(=O)N2C (configuration not stated)	none (no result: ROMK mod, MT stabilize HCS)
Cc1ccc(CN(Cc2ccccc2)C(=S)Nc2ccccc2C)o1	none
CC(C)(C)C(=O)NNC(=O)c1cc2sccc2s1	none (no result: ROMK mod, MT stabilize HCS)
O=C(O)C1CCN(c2ccccc2[N+](=O)[O-])CC1	none
Cc1ccc(-c2nnn(CC(=O)Nc3nnc(C(C)C)s3)n2)cc1	none
N#C/C(=C/c1ccc(N2CCCCC2)o1)C(=O)Nc1ccc2ccccc2c1	none (no result: ROMK mod)
Cc1cc(C)nc(-n2ncc3c2CC(c2cccc(Cl)c2)CC3=O)n1 (configuration not stated)	none
CC(c1ccco1)N(C(=O)c1ccccc1NS(=O)(=O)c1ccc(Cl)c([N+](=O)[O-])c1)c1ccccn1 (configuration not stated)	none (no result: b-catenin transl, ROMK mod) | ROMK hit retest 0.0624
CCC(=O)N1CCc2cc(Br)cc(S(=O)(=O)N(C)c3ccc(OC)cc3OC)c21	none
COCCCN1C(=O)c2[nH]nc(-c3cc(C)cc(C)c3O)c2C1c1ccc(O)c(OC)c1 (configuration not stated)	none
CCOC(=O)C1=C(C)N=C2SCCC(=O)N2[C@@H]1/C=C/c1ccccc1	none (no result: ROMK mod)
O=C(CSc1nc2ccccc2s1)N/N=C/c1cc([N+](=O)[O-])ccc1O	none (no result: ROMK mod, MT stabilize HCS)
Clc1ccc(-c2c[n+](Cc3ccc(Br)cc3)c3n2CCCCC3)cc1	ROMK mod -4.2 (no result: MT stabilize HCS) | ROMK hit retest inactive
Cc1ccc(CN=Cc2[nH]c3ccc(Br)c(Cl)c3c2O)cc1	ROMK mod -3.2 | ROMK hit retest 0.045
Cc1c(Cl)cccc1NC(=O)c1ccc(OCC(=O)NCc2ccccc2)cc1	none (no result: ROMK mod)
O=C(NCc1ccco1)C1CC(c2cccc([N+](=O)[O-])c2)=NO1 (configuration not stated)	none
Cc1cc(Cl)ccc1OC(C)C(=O)Nc1ccccc1N1CCOCC1 (configuration not stated)	none (no result: ROMK mod) | ROMK hit retest inconclusive
Cc1ccc2c(c1)C(=O)CC(O)(C(F)F)O2 (configuration not stated)	none (no result: ROMK mod, MT stabilize HCS) | ROMK hit retest inactive
Cc1ccc2nc(C)c3c(c2c1)COC3	none
CCOC(=O)c1cnn(-c2ccccc2)c1-n1cccc1C(=O)C(=O)N(C)C	none
CC1(c2cc([N+](=O)[O-])cc([N+](=O)[O-])c2)CC(C)(C)N(C(=O)c2ccccc2)c2ccccc21 (configuration not stated)	none (no result: ROMK mod)
O=C(c1cccc(Cl)c1)N1CCC(=O)N(C(COCc2cccc(Cl)c2)Cc2ccccc2)CC1 (configuration not stated)	none (no result: b-catenin transl)
CCOc1ccc(N(CC(=O)N2CCN(c3ccccc3)CC2)S(=O)(=O)c2c(C)noc2C)cc1	none (no result: b-catenin transl, ROMK mod) | ROMK hit retest inactive
CCOc1cc(/C=C2/NC(=O)N(CC(=O)OC)C2=O)ccc1OC	none (no result: ROMK mod)
OC(COCc1ccc(Cl)cc1)CN1CCN(CC(O)COCc2ccc(Cl)cc2)CC1 (configuration not stated)	ROMK mod -3 | ROMK hit retest 0.054
COc1cc(CN2CCN(Cc3ccc([N+](=O)[O-])cc3)CC2)c([N+](=O)[O-])cc1OC	ROMK mod -4.26 | ROMK hit retest 0.0444
CC(C(=O)c1ccc(-c2ccccc2)cc1)[n+]1cccc(NC(=O)c2ccccc2)c1 (configuration not stated)	ROMK mod -4.9 (no result: MT stabilize HCS) | ROMK hit retest 0.057
CC(=O)/C(=N\Nc1ccccc1)Sc1cccc2cccnc12	none
CC1(C)C(c2ccccc2)=NC(c2ccc(Br)cc2)N1O (configuration not stated)	none
O=C(NC(=S)Nc1ccccc1O)c1ccc(-c2ccc(Cl)cc2)o1	none (no result: ROMK mod)
COC(=O)c1cnn(-c2ccccc2)c1-n1cccc1C=O	ROMK mod -5.7 (no result: MT stabilize HCS) | ROMK hit retest inactive
Cc1cc(NC(=O)CSc2nncc(=O)n2N)no1	none
O=C(N1CCOCC1)N1CCC(c2nc(-c3ccc(S(=O)(=O)N4CCOCC4)cc3)no2)CC1	none
CC(=O)Nc1sc(N/N=C/c2ccc(O)cc2)nc1-c1ccc(C)cc1	none (no result: ROMK mod, MT stabilize HCS)
C=C(C)CNC(=S)Nc1sc2c(c1C(=O)OCC)CC(C)(C)OC2	none (no result: ROMK mod)
Cc1cc(C(F)(F)F)n(-c2nc(C(=O)NN)cs2)n1	none
COC(=O)c1cc(-c2ccc(NC(C)=O)cc2)nc2ccccc12	none
Nc1nc(-c2ccccc2)cn1/N=C/c1ccccc1	ROMK mod 7.3 (no result: MT stabilize HCS) | ROMK hit retest inactive
O=C(Nc1cccc(-c2nnc(-c3ccccc3)o2)c1)c1ccc(Br)o1	none | ROMK hit retest 0.065
Cc1nc2ccccn2c1C(=O)NC1CCCc2ccccc21 (configuration not stated)	none
O=S1(=O)CCC(N=Cc2cc(Br)ccc2O)C1 (configuration not stated)	none (no result: b-catenin transl) | ROMK hit retest 0.102
CC12CN3CC(C)(CN(C1)C3c1ccc(F)cc1)C2 (configuration not stated)	none
